Reference: ChEMBL document CHEMBL4396897, “Potent 5-Cyano-6-phenyl-pyrimidin-Based Derivatives Targeting DCN1-UBE2M Interaction” (J Med Chem, 2019)
Calls of active or inactive are those of the source. The rule behind the calls is not given here.

Key:
NCI-H1975 [1] = assay: Induction of apoptosis in human NCI-NCI-H1975 cells assessed as late apoptotic cells at 2.5 uM after 48 hrs by Annexin V-FITC/propidium iodide staining based flow cytometry (reference value: 0.46%); format: functional
NCI-H1975 [2] = assay: Effect on NRF2 accumulation in human NCI-H1975 cells transfected with DCN1 siRNA3 by densitometric method; format: functional, cell-based
In short: (§1)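 H1975 or PC9 cells seeded in 6-well plates for 16-24h, transfected with DCN1 siRNA#3 by lipofection, with or without compound, and collected three days later. Western blot for Cullin3, DCN1, NRF2, HO-1 and NQO1, with densitometry normalized to GAPDH. Three individual experiments, means ± SD.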

NCI-H1975 [3] = assay: Inhibition of colony formation in human […] cells after 7 days by crystal violet staining based microscopic analysis; format: functional, cell-based
In short: (§2)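 H1975, PC9 and A549 cells seeded at 1×10^3 cells per well and cultured overnight, then given fresh medium with compound at 0, 0.625, 1.25, 2.5, 5 or 10μM for 7 days. Cells fixed, stained with 0.1% crystal violet and imaged by microscopy; dye then dissolved and read on a plate reader. Three experiments; means ± SD.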

PC-9 [4] = assay: Antiproliferative activity against human PC9 by MTT assay; format: functional, cell-based
In short: (§3)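 MTT viability assay: cells seeded at 2~5×10^3 per well, exposed to serial dilutions of compound for 72h, then MTT (5 mg/mL in PBS) added for 4h at 37°C. Formazan dissolved in DMSO and read at 490nm. IC50 reported as mean ± SD of three independent experiments.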

A549 [5] = assay: Induction of apoptosis in human A549 cells after 48 hrs by Annexin V-FITC/propidium iodide staining based flow cytometry; format: functional, cell-based
A549 [6] = assay: Induction of apoptosis in human A549 cells assessed as viable cells at 2.5 uM after 48 hrs by Annexin V-FITC/propidium iodide staining based flow cytometry (reference value: 92.9%); format: functional; conditions: A549, 48 h, read-out: Activity
A549 [7] = assay: Induction of apoptosis in human A549 cells assessed as viable cells at 5 uM after 48 hrs by Annexin V-FITC/propidium iodide staining based flow cytometry (reference value: 92.9%); format: functional; conditions: A549, 48 h, read-out: Activity
NCI-H1975 [8] = assay: Antiproliferative activity against human NCI-NCI-H1975 by MTT assay; format: functional, cell-based; conditions: TDE = time-dependent effect
PC-9 [9] = assay: Induction of apoptosis in human PC9 cells assessed as late apoptotic cells at 10 uM after 48 hrs by Annexin V-FITC/propidium iodide staining based flow cytometry (reference value: 1.57%); format: functional
A549 [10] = assay: Induction of apoptosis in human A549 cells assessed as necrotic cells at 5 uM after 48 hrs by Annexin V-FITC/propidium iodide staining based flow cytometry (reference value: 0.88%); format: functional
PC-9 [11] = assay: Induction of apoptosis in human PC9 cells assessed as necrotic cells at 5 uM after 48 hrs by Annexin V-FITC/propidium iodide staining based flow cytometry (reference value: 1.34%); format: functional
In short: (§4)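 PC9 cells seeded in 6-well plates (1~2×10^6 cells/mL), incubated overnight, then exposed to 0, 2.5, 5 or 10µM compound for 48h. Harvested cells stained with Annexin-V-FITC/PI for 30 min and analysed by flow cytometry. Three individual experiments; means ± SD.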

A549 [12] = assay: Induction of apoptosis in human A549 cells assessed as early apoptotic cells at 10 uM after 48 hrs by Annexin V-FITC/propidium iodide staining based flow cytometry (reference value: 3.63%); format: functional
PC-9 [13] = assay: Induction of apoptosis in human PC9 cells assessed as viable cells at 10 uM after 48 hrs by Annexin V-FITC/propidium iodide staining based flow cytometry (reference value: 95.7%); format: functional; conditions: PC-9, 48 h, read-out: Activity; in short: as §4
PC-9 [14] = assay: Effect on NRF2 accumulation in human PC9 cells transfected with DCN1 siRNA3 by densitometric method; format: functional, cell-based; in short: as §1
A549 [15] = assay: Induction of apoptosis in human A549 cells assessed as necrotic cells at 10 uM after 48 hrs by Annexin V-FITC/propidium iodide staining based flow cytometry (reference value: 0.88%); format: functional
A549 [16] = assay: Induction of apoptosis in human A549 cells assessed as late apoptotic cells at 10 uM after 48 hrs by Annexin V-FITC/propidium iodide staining based flow cytometry (reference value: 2.61%); format: functional
PC-3 = assay: Antiproliferative activity against human PC3 after 72 hrs by MTT assay; format: functional, cell-based; conditions: PC-3, 72 h; in short: as §3
NCI-H1975 [17] = assay: Induction of apoptosis in human NCI-NCI-H1975 cells assessed as necrotic cells at 5 uM after 48 hrs by Annexin V-FITC/propidium iodide staining based flow cytometry (reference value: 0.94%); format: functional
GES1 = assay: Antiproliferative activity against human GES-1 after 72 hrs by MTT assay; format: cell-based; conditions: ges1, 72 h; in short: as §3
[18] = Aqueous solubility of compound in pH 7.4 PBS sonicated for 30 mins followed by 24 hrs incubation under shaking condition by UV-Vis spectroscopy; format: physicochemical; conditions: buffer, pH 7.4, 24 h
In short: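 Compound powder added to phosphate buffer (PBS, pH 7.4) until a suspension formed. Sonicated 30 min in a water bath, then shaken 24 h at room temperature to reach equilibrium. Centrifuged, supernatant filtered through a 0.45µm membrane, and filtrate measured by UV spectroscopy against a PBS control.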

PC-9 [19] = assay: Inhibition of colony formation in human PC9 cells after 7 days by crystal violet staining based microscopic analysis; format: functional, cell-based; in short: as §2
A549 [20] = assay: Induction of apoptosis in human A549 cells assessed as late apoptotic cells at 5 uM after 48 hrs by Annexin V-FITC/propidium iodide staining based flow cytometry (reference value: 2.61%); format: functional
MCF7 = assay: Antiproliferative activity against human MCF7 after 72 hrs by MTT assay; format: functional, cell-based; conditions: MCF7, 72 h; in short: as §3
A549 [21] = assay: Induction of apoptosis in human A549 cells assessed as early apoptotic cells at 2.5 uM after 48 hrs by Annexin V-FITC/propidium iodide staining based flow cytometry (reference value: 3.63%); format: functional
TE-1 = assay: Antiproliferative activity against human TE1 after 72 hrs by MTT assay; format: functional, cell-based; in short: as §3
NCI-H1975 [22] = assay: Induction of apoptosis in human NCI-NCI-H1975 cells assessed as early apoptotic cells at 2.5 uM after 48 hrs by Annexin V-FITC/propidium iodide staining based flow cytometry (reference value: 2.47%); format: functional
PC-9 [23] = assay: Effect on Cullin3 neddylation in human PC9 cells transfected with DCN1 siRNA3 by densitometric method; format: functional, cell-based; in short: as §1
PC-9 [24] = assay: Induction of apoptosis in human PC9 cells assessed as early apoptotic cells at 2.5 uM after 48 hrs by Annexin V-FITC/propidium iodide staining based flow cytometry (reference value: 1.36%); format: functional; in short: as §4
DCN1-like protein 1 = DCN1-like protein 1 (Homo sapiens, UniProt Q96GG9)
NCI-H1975 [25] = assay: Induction of apoptosis in human NCI-NCI-H1975 cells after 48 hrs by Annexin V-FITC/propidium iodide staining based flow cytometry; format: functional, cell-based

Chain of DCN1-like protein 1 (Q96GG9 whole entry, looked up): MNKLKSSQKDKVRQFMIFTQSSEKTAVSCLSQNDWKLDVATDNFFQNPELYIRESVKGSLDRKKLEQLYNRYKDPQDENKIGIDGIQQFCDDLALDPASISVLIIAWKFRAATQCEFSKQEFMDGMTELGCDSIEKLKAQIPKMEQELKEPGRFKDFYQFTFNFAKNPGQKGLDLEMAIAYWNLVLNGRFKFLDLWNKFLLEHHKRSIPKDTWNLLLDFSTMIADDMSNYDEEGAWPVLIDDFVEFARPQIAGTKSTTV

C#CCSc1nc(Sc2nccs2)c(C#N)c(-c2ccc(C)cc2)n1
Activity (NCI-H1975 [1]): 9.13% | Activity (NCI-H1975 [2]): inactive | inhibition (NCI-H1975 [3]): Dose-dependent effect | IC50 (PC-9 [4]): 1110 nM | Activity (PC-9 [4]; TDE = time-dependent effect): Tde | Activity (A549 [5]): Dose-dependent effect | viability at 2.5 µM (A549 [6]): 82.2% | viability at 5 µM (A549 [7]): 52.6% | Activity (NCI-H1975 [8]): Tde | Activity (PC-9 [9]): 57.2% | Activity (A549 [10]): 7.02% | Activity (PC-9 [11]): 5.29% | Activity (A549 [12]): 2.52% | viability at 10 µM (PC-9 [13]): 23.4% | Activity (PC-9 [14]): inactive | Activity (A549 [15]): 0.72% | Activity (A549 [16]): 81.1% | IC50 (PC-3): 1620 nM | Activity (NCI-H1975 [17]): 4.92% | Activity (GES1): Non-Toxic | solubility [18]: Soluble | inhibition (PC-9 [19]): Dose-dependent effect | Activity (A549 [20]): 31.6% | IC50 (MCF7): 2200 nM | Activity (A549 [21]): 6.21% | Activity (TE-1): Active | Activity (NCI-H1975 [22]): 9.47% | Activity (PC-9 [23]): inactive | Activity (PC-9 [24]): 0.64% | ΔTm (DCN1-like protein 1): 7 °C | Activity (NCI-H1975 [25]): Dose-dependent effect
